Diaph inh CS = inhibits diaphorase or chemically oxidizes, flagging diaphorase assay artifacts; diaphorase resazurin-to-resorufin fluorescence, NADH, 16 min; bacterial (C. kluyveri) enzyme, not human; inhibition, % at 20 µM; hit rate 0.69% among 190,000; AID 1217;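 active = primary screen inhibition at 20 µM above a set limit, cut at about 50% in these data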;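 note: plate controls were DMSO with full reaction for no effect and wells lacking NADH for full effect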
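material = Clostridium kluyveri diaphorase enzyme | amount = 0.14 U/mL diaphorase, enzyme working solution | schedule = incubation 16 min, room temperature | detection = fluorescence of resorufin formed from resazurin, Ex 544/Em 590 nm | benchmarks = positive control minus NADH, DMSO neutral control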
WT yeast gro inh = growth inhibition of WT yeast, mitochondrial fusion screen. mitochondrial fusion phenotypic screen, WT strain. hit rate 2.1% among 190,000. inhibition, % at 10 µM; in the data active = inhibition above about 58%; tested in S. cerevisiae
Diaphorase act = activates diaphorase or chemically reduces, flagging diaphorase assay artifacts; activation factor at 20 µM; hit rate 0.005% among 190,000; Diaphorase/resazurin coupled assay, resorufin fluorescence, 16 min; hits give high values; 1 = vehicle wells, 0 = NADH-free wells;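 active = diaphorase activity raised at least twofold by the compound at 20 µM; inactive = activation factor below 2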
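Test system: Clostridium kluyveri diaphorase, purified enzyme. Buffer or medium: 50 mM HEPES pH 7.4 buffer plus MgCl2 and Tween 20. Also added: 0.114 mM NADH and 0.1 mM resazurin, final amounts. Dosing: compound 20 µM once, DMSO 1%. Schedule: 16 min enzyme reaction, ambient temperature. Detection: fluorescence of resorufin, 544 nm excitation, 590 nm emission.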
Lmaj promast = inhibitors of Leishmania major promastigote growth; Leishmania major promastigotes, resazurin fluorescence viability; inhibition, % at 10 µM; hit rate 9% among 200,000; in the data active = inhibition above about 50%;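 note: promastigotes grown with compound for 44 hours at 28 °C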
ROMK mod = modulates human ROMK potassium channel activity. hit rate 2% among 130,000. Tet-inducible ROMK, thallium flux fluorescence; actives lie on both sides. P48048. B-score at 10 µM;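 active = signal ratio slope over the read window, or its plate-corrected B-score, at least 3 SD from the plate mean, either direction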;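 note: B-score of the F/F0 ratio slope over 7 to 12 s after thallium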
KCC2 mod = modulates chloride dependent transport by human KCC2. Q9H2X9. AID 1456. KCC2 cells, thallium flux FluoZin-2 fluorescence. hit rate 2.2% among 190,000. B-score of Tl+ flux slope (higher = more flux/activation; lower = inhibition) at 10 µM;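 active = thallium flux slope and its plate-corrected score both differing from the plate sample mean at a set confidence after two filtering rounds, in either direction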;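 note: slope of fluorescence scaled to starting intensity during 10 to 20 s after thallium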
Target sequence (Q9H2X9 whole entry, looked up): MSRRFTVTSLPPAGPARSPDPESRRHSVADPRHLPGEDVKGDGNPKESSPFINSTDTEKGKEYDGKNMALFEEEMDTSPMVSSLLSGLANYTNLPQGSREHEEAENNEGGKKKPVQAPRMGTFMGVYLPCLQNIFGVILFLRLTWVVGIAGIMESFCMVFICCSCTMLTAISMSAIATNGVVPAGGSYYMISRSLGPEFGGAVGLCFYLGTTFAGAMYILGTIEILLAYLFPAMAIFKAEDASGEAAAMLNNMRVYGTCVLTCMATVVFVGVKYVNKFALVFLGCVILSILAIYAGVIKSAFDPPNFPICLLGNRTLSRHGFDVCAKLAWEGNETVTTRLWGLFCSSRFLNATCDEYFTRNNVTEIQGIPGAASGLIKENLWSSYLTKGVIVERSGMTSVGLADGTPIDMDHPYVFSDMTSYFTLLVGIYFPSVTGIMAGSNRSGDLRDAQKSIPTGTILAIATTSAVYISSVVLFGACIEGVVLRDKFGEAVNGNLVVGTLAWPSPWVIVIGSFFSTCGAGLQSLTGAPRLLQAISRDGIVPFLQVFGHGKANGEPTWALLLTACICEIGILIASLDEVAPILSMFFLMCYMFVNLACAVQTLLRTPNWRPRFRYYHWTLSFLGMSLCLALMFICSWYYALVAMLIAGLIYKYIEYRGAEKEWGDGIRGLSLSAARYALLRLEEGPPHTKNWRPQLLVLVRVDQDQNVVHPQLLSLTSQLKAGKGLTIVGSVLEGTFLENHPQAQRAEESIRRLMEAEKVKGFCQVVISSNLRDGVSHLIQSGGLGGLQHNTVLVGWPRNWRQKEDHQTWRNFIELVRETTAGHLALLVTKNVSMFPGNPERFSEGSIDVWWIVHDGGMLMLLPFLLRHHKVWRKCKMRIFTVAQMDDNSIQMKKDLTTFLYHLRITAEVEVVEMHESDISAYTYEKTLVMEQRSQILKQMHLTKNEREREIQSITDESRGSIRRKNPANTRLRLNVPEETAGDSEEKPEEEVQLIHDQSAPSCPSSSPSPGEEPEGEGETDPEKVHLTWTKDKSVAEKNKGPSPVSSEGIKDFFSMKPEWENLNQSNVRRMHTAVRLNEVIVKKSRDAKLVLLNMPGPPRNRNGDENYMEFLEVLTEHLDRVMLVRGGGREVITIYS
* = called active by the depositor. Shown are actives, neighbours in structure and some others; about 12% of the full set was active somewhere.

`O=C(Cn1c(NCCCO)nc2ccccc21)c1ccco1` gave Diaph inh CS 20, WT yeast gro inh -6, Diaphorase act 0.8, Lmaj promast 2 and ROMK mod -0.057.
`COc1ccc(N(C)C(=O)Nc2ccc3nsnc3c2)cc1` gave Diaph inh CS 62*, WT yeast gro inh -3, Diaphorase act 0.4, Lmaj promast 5, ROMK mod -0.67 and KCC2 mod 0.22.
`O=C(O)C1C2C=CC(C3CC23)C1C(=O)N1CCc2ccccc21` (stereo not drawn) gave Diaph inh CS 10, WT yeast gro inh 9, Diaphorase act 0.9, Lmaj promast 3 and KCC2 mod 0.33.
COc1ccc(C2CC(c3c(-c4ccccc4)c4cc(Cl)ccc4[nH]c3=O)=NN2C(=O)CCC(=O)O)cc1 (stereo not drawn) was read as Diaph inh CS 20, WT yeast gro inh -21, Diaphorase act 0.8, Lmaj promast -7, ROMK mod 1 and KCC2 mod 0.16.
Cc1ccc(CNC(=O)COC(=O)c2cncc(Br)c2)cc1 was read as Diaph inh CS 8, WT yeast gro inh -8, Diaphorase act 0.9, Lmaj promast -6, ROMK mod -0.12 and KCC2 mod 0.023.
`O=c1c2c(nc(NCCO)n1CC1CCCCC1)-c1ccccc1CC21CCCC1` gave Diaph inh CS 19, WT yeast gro inh 69*, Diaphorase act 0.8, Lmaj promast 91* and ROMK mod -0.46.
`CCOc1ccc(NS(=O)(=O)c2cnc(Cl)c(Cl)c2)cc1` gave Diaph inh CS 17, WT yeast gro inh 71*, Diaphorase act 0.8, Lmaj promast -2, ROMK mod -0.013 and KCC2 mod -0.65.
Screening OCc1ccnc2c(O)cccc12 returned Diaph inh CS 48, WT yeast gro inh 53, Diaphorase act 0.5, Lmaj promast 100* and KCC2 mod 0.051.
CCn1cc(CNC(=O)/C=C/c2ccc([N+](=O)[O-])cc2)cn1 was read as Diaph inh CS 21, WT yeast gro inh -11, Diaphorase act 0.8, Lmaj promast -1 and KCC2 mod 1.
Cc1ccc(C2=NN(C(=O)CCC(=O)O)C(c3cccs3)C2)cc1 (stereo not drawn) was read as ROMK mod -0.039 and KCC2 mod -0.56.
CCC(C)c1ccccc1OCCn1ccnc1 (stereo not drawn) was read as Diaph inh CS 11, WT yeast gro inh 36, Diaphorase act 0.9, Lmaj promast 69*, ROMK mod 0.18 and KCC2 mod -0.22.
CC(=O)Nc1ccc(NC(=O)CSc2ccc(-c3ccco3)nn2)cc1 was read as Diaph inh CS 59*, WT yeast gro inh -17, Diaphorase act 0.4, Lmaj promast -3, ROMK mod -0.22 and KCC2 mod -1.6.
O=C(N/N=C/C(Br)=C\c1ccccc1)c1cccs1 was read as KCC2 mod 1.9.
For CCOC(=O)NC1(Nc2cccc(Cl)c2)Oc2ccccc2O1 the results were Diaph inh CS 55*, WT yeast gro inh -8, Diaphorase act 0.4, Lmaj promast -2 and KCC2 mod -0.094.
For Cc1ccc(CNC(=O)CSCC(=O)O)cc1 the results were Diaph inh CS 10, WT yeast gro inh -7, Diaphorase act 0.9, Lmaj promast -4 and KCC2 mod -0.064.
Screening O=C(c1ccco1)N1CCN(CC(O)COc2ccc3oc4ccccc4c3c2)CC1 (stereo not drawn) returned Diaph inh CS 16, WT yeast gro inh 30, Diaphorase act 0.8, Lmaj promast 85* and KCC2 mod -1.1.
Screening COc1ccc(C(=O)Nc2cccc3c2C(=O)NC3=O)cc1S(=O)(=O)N1CCOCC1 returned Diaph inh CS 14, WT yeast gro inh -13, Diaphorase act 0.9, Lmaj promast 1 and ROMK mod 0.15.
Screening CCOc1ccc(C(=O)Nc2ccc(-c3cc4ccccc4oc3=O)c(C)c2)cc1[N+](=O)[O-] returned Diaph inh CS -4, WT yeast gro inh -8, Diaphorase act 1, Lmaj promast 56*, ROMK mod 1.2 and KCC2 mod -0.85.
`Nc1nc(-c2ccccc2)cn1N` gave Diaph inh CS -5, WT yeast gro inh 10, Diaphorase act 1, Lmaj promast 3 and KCC2 mod -0.065.
For CCCCN1C(=S)NC[C@@H]1Cc1cccc2ccccc12 the results were KCC2 mod -1.3.
For Cc1ccc(S(=O)(=O)Nc2ccc(O)c3ncccc23)cc1 the results were Diaph inh CS 57*, WT yeast gro inh -17, Diaphorase act 0.4, Lmaj promast 99*, ROMK mod 0.58 and KCC2 mod -0.085.
`CCOC(=O)CNS(=O)(=O)c1cc(-c2nnc(Nc3ccc4c(c3)OCO4)c3ccccc23)ccc1C` gave Diaph inh CS 25, WT yeast gro inh -4, Diaphorase act 0.8, Lmaj promast 55* and KCC2 mod -3.2.
Screening NS(=O)(=O)c1ccc(CCNC(=O)c2ccc3c(c2)OCCO3)cc1 returned Diaph inh CS 5, WT yeast gro inh 8, Diaphorase act 0.9, Lmaj promast 1, ROMK mod -0.018 and KCC2 mod 2.2.
CCOC(=O)C1=C(C)NC(C)=C(C(=O)OCC)C1C(=O)OCC(=O)N1CCc2ccccc21 was read as Diaph inh CS 2, WT yeast gro inh 14, Diaphorase act 1, Lmaj promast 97* and KCC2 mod -0.63.
Screening COc1cc(OC)cc(C(=O)NCCCN2CCN(CCCNC(=O)c3cc(OC)cc(OC)c3)CC2)c1 returned Diaph inh CS 9, WT yeast gro inh -6, Diaphorase act 0.9, Lmaj promast 15, ROMK mod -0.53 and KCC2 mod -0.53.
Cc1cccnc1NC(=O)Cn1nc(C)c([N+](=O)[O-])c1C was read as Diaph inh CS 7, WT yeast gro inh -3, Diaphorase act 0.9, Lmaj promast -5, ROMK mod 0.31 and KCC2 mod 2.
`COc1ccc(Nc2c(-c3ccc(C)cc3)nc3cnccn23)cc1` gave Diaph inh CS 10, WT yeast gro inh -14, Diaphorase act 0.9, Lmaj promast 4, ROMK mod -3 and KCC2 mod 0.59.
`O=C1Cc2ccccc2Sc2cc(OCCCN3CCCCC3)ccc21` gave Diaph inh CS 29, WT yeast gro inh 16, Diaphorase act 0.7, Lmaj promast 100* and KCC2 mod 0.12.
`CCOc1c(Br)cc(CNCc2cccs2)cc1OC` gave Diaph inh CS 8, WT yeast gro inh -5, Diaphorase act 0.9, Lmaj promast 3 and KCC2 mod -0.26.
`CCOC(=O)c1cnc(-n2nc(C)cc2C)nc1NCc1ccccc1` gave Diaph inh CS -25, WT yeast gro inh 65*, Diaphorase act 1.3, Lmaj promast 90* and ROMK mod -0.74.

Compound activity: PubChem BioAssay, several laboratories
